Bioassay records deposited in PubChem by several laboratories.
T cruzi inh: inhibitors of intracellular T. cruzi growth, primary screen, luminescence, NIH3T3 host cells | T. cruzi beta-gal in NIH3T3, 90 h | inhibition, % (test concentration not listed) | 1.4% of 300,000 active | AID 1885, 2009;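 active = mean inhibition across valid replicates above about 55%, limit read from the data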;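 also: signal also drops with host cell toxicity which is not excluded here; higher percent means less beta-gal luminescence so fewer parasites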
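System: mouse NIH/3T3 fibroblasts infected with β-gal-expressing T. cruzi Tulahuen C4 / Input: NIH/3T3 cells, 5,000 per well / Buffer or medium: Low-serum DMEM with 2% FBS / Probe or stimulus: 5000 reporter trypomastigotes per well / Schedule: ≥90 h infection period, 3 h prior cell attachment / Measured by: GalScreen luminescence, 60 min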
Mdm2 MdmX PPI: inhibitors of human Mdm2-MdmX association, primary screen, cell-based, luminescence, split luciferase, SaOS-2, uHTS. SaOS-2 split-luciferase Mdm2/MdmX complementation. 3% of 330,000 active. AID 485346, 2010. inhibition, % at 8 µM;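 active = inhibition of at least 50% at 8 µM in the primary screen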
Target sequence (O15151 whole entry, looked up): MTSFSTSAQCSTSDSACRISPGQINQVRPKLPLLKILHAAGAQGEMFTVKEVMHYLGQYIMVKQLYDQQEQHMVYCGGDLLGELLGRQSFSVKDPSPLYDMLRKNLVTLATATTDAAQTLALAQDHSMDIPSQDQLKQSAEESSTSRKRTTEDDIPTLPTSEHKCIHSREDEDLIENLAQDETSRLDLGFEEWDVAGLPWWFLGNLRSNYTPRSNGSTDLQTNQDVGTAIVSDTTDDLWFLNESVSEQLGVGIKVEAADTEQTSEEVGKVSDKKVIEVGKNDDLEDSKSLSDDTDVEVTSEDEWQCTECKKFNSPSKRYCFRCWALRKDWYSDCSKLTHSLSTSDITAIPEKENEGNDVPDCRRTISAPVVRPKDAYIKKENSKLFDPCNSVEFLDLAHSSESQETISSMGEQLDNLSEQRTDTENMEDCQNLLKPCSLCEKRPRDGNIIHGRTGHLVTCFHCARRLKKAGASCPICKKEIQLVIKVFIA
Target sequence (Q00987 whole entry, looked up): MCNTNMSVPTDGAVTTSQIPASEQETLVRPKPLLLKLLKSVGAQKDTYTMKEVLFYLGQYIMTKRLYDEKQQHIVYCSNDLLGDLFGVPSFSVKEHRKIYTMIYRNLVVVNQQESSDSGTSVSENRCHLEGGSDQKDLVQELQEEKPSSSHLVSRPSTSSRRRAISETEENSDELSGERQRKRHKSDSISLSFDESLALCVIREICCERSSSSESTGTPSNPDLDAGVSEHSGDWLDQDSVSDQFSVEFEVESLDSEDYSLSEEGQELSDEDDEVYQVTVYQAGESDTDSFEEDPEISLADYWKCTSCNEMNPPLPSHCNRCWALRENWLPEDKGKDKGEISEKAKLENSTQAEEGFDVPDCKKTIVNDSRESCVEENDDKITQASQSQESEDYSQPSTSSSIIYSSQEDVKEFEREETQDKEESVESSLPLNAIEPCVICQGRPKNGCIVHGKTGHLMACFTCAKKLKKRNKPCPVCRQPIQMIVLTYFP
SKKanGAS inh: S. pyogenes SKKanGAS growth inhibitors in kanamycin, primary screen, streptokinase expression inhibitor project, SKKanGAS strain, BacTiter-Glo luminescence; 6 h; inhibition, % at 7.5 µM; 1.3% of 300,000 active;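 active = mean replicate score, as percent of positive control median, at least 50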;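 also: strain carries kanamycin resistance gene driven by streptokinase promoter and grows in 40 µg/ml kanamycin; loss of luminescence reflects streptokinase promoter inhibition or plain growth inhibition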
aSyn UTR inh: MLPCN primary screen, SNCA 5' untranslated region. 0.82% of 300,000 active. inhibition, % (tested at 7.5 µM). AID 1813, 2009. alpha-synuclein 5'UTR reporter, inhibitor activity; in the data active = inhibition above about 60%;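 also: H4 neuroglioblastoma cells stably carrying SNCA 5'UTR luciferase fusion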
CSC inhib: cancer stem cell viability inhibitors, primary screen, luminescence | cancer stem cell-like cells viability | inhibition, % at 7.5 µM | 1.1% of 300,000 active; in the data active = inhibition above about 75%; tested in HMLE shEcad cells
Mdm2-MdmX conf: Mdm2-MdmX complex disruptors, retested hits, confirmation, luminescence, single concentration. shares compounds with Mdm2 MdmX PPI. Mdm2-MdmX binding, luminescent assay. inhibition, % at 8 µM. 55% of 10,000 active; in the data active = inhibition above about 40%
FLuc counter: full-length luciferase signal inhibition, confirmation, counter-screen for Mdm2/MdmX interaction inhibitor project, cell-based, single concentration, SaOS-2; AID 504607, 2011; inhibition, % at 8 µM; shares compounds with Mdm2 MdmX PPI; SaOS-2 full-length luciferase counterscreen, luminescence; 77% of 6,200 active;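 active = mean inhibition at 8 µM reaching about 37%, which flags the compound as non-specific, limit read from the data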;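 also: p53-null SaOS-2 cells with luciferase driven by a doxycycline-inducible promoter; compound on cells about two nights before reading with doxycycline added after day one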
Hits are given with their value; 0 = inactive; ? = inconclusive; - = no result given. Most compounds without a hit are left out; they make up all but 5.4% or so of the library.

SMILES | T cruzi inh | Mdm2 MdmX PPI | SKKanGAS inh | aSyn UTR inh | CSC inhib | Mdm2-MdmX conf | FLuc counter
O=[N+]([O-])c1nn(-c2ccc3c(c2)OCCO3)n(O)c1=Nc1ccccc1 | 0 | 91 | 0 | 80 | 0 | 95 | 53
O=C(NC(=S)NNC(=O)c1cnccn1)c1ccc(Cl)cc1 | 0 | 69 | 0 | ? | 94 | 0 | 48
O=C(COCC(=O)N/N=C/c1ccc(F)cc1)N/N=C/c1ccc(F)cc1 | 0 | 0 | 0 | 0 | 0 | - | -
CC(=O)N(C(C)=O)n1c(C)nc2sc3c(c2c1=O)CCCC3 | 0 | 72.5 | 0 | ? | 0 | 79.5 | 45.5
COc1ccc(-c2cc(C(=O)O)c3c(C)nn(-c4ccccn4)c3n2)cc1 | 0 | 0 | 0 | 0 | 0 | - | -
Cc1nc(-c2ccc(Br)cc2)ccc1C(=O)O | 0 | 0 | 0 | 0 | 0 | - | -
O=C(Nc1ccc(SC(F)F)cc1)c1cccc2nc3ccccc3nc12 | 0 | 77.7 | 0 | 0 | 0 | 0 | -
Cc1cc(C(=O)NC(C)C2CCCO2)c(C)o1 (stereo unspecified) | 0 | 0 | 0 | 0 | 0 | - | -
COc1ccc(NC(=O)Nc2ccc3c(c2)CC(=O)N([C@H](C)CO)C[C@@H](C)[C@H](CN(C)C(=O)Nc2ccccc2)O3)cc1 | - | 0 | - | - | - | - | -
CCN(CC)C(=O)c1sc(NC(=O)C(Sc2ccccc2)c2ccccc2)c(C(=O)OC(C)C)c1C (stereo unspecified) | 0 | 57.5 | 0 | 0 | 0 | 0 | -
O=c1cc(-c2ccccc2)[nH]n1-c1ccc([N+](=O)[O-])cc1 | 0 | 55 | 51 | 0 | 138 | 0 | -
O=C(Nc1nc2ccc(F)cc2s1)C1CCN(S(=O)(=O)c2cc([N+](=O)[O-])ccc2Cl)CC1 | 0 | 88 | 0 | 0 | 0 | 78 | 0
COc1ccc(S(=O)(=O)N2c3ccccc3OCC2c2ccccc2)cc1 (stereo unspecified) | 0 | 51.4 | 0 | 0 | 0 | 71.8 | 47.7
Cc1ccc(C(=O)CCC(=O)OCC(=O)NNC(=O)c2ccccc2Cl)cc1 | - | 0 | - | - | - | - | -
Cc1ccc(NS(=O)(=O)c2ccc(Cl)c(NC(=S)NC(=O)C3CCCCC3)c2)cc1Cl | 0 | 71.7 | 84.0 | 0 | 106.0 | 0 | -
CCOC(=O)Nc1ccc2c(COC(=O)C(NS(=O)(=O)c3ccc(Cl)cc3)C(C)O)cc(=O)oc2c1 (stereo unspecified) | - | 0 | - | - | 0 | - | -
O=C(CN1C(=O)S/C(=C\c2ccccn2)C1=O)Nc1ccccc1 | - | 0 | - | - | 0 | - | -
Cc1cccc(COCC(Cc2ccccc2)N2CCN(C(=O)c3cc(Cl)cc(Cl)c3)CCC2=O)c1 (stereo unspecified) | 0 | 50.4 | 0 | 0 | 0 | 0 | -
COc1ccc(CNc2ncc(-c3ccc(Cl)cc3)n2C)c(OC)c1OC | 0 | 0 | 0 | 0 | 0 | - | -
C/C(=N/NC(=O)c1nnn(-c2nonc2N)c1COc1ccccc1)c1ccccc1 | 0 | 0 | 0 | 0 | 0 | - | -
CCCNC(=S)NNC(=O)c1cccs1 | 0 | 0 | 0 | 0 | 0 | - | -
O=C(NN=C(c1ccccc1)c1ccccn1)c1ccccc1 | - | 91 | - | - | 0 | 58 | 0
Cc1ccc(C(=O)/C=C/Nc2ccccn2)cc1 | 0 | 54.9 | 0 | 75.3 | 0 | 0 | -
O=S(=O)(NCC(c1ccc2c(c1)OCO2)N1CCOCC1)c1ccccc1 (stereo unspecified) | 0 | 0 | 0 | 0 | 0 | - | -
COc1ccc(-c2cc(C(=O)N(C)Cc3ccccc3F)c3ccccc3n2)cc1OC | 0 | 70 | 0 | 0 | 0 | 0 | 105
SMILES | T cruzi inh | Mdm2 MdmX PPI | SKKanGAS inh | aSyn UTR inh | CSC inhib | Mdm2-MdmX conf | FLuc counter
O=P(c1ccccc1)(c1ccccc1)c1nc(-c2ccccc2)oc1NCc1ccccc1 | 0 | 60 | 0 | 0 | 0 | 0 | -
COC(=O)C1=C(C)N(Cc2ccccc2)C(=NCc2cccc(C(F)(F)F)c2)N[C@H]1c1cccc(F)c1 | 0 | 95 | 0 | ? | 111 | 73 | 40
O=Cc1[nH]c2ccccc2c1N(C(=O)CCl)c1ccc([N+](=O)[O-])cc1 | 0 | 97.4 | 0 | 84.2 | 0 | 94.0 | 0
CCOC(=O)c1c(NC(=O)COc2ccccc2)sc2c1CC(C)(C)NC2(C)C | 0 | 77.0 | 0 | 0 | 0 | 41.4 | 54.4
COC(=O)COc1ccc(/C=C2/SC(=O)N(CC(=O)N3CCCC3)C2=O)cc1Br | 0 | 56 | 0 | 0 | 0 | 0 | -
CCCCNc1c(-c2ccc(OC)c(SC(C)CC)c2)nc2ccc(C)cn12 (stereo unspecified) | - | 89 | - | - | 100 | 0 | -
Cc1oc(-c2ccc(Cl)cc2)nc1CN1CCC(C(=O)NCc2cccnc2)CC1 | 0 | 0 | 0 | 0 | 0 | - | -
CCCN(CC(=O)Nc1ccccc1C)C(=O)CCl | 78.3 | 95.1 | 0 | 0 | 0 | 97.2 | 49.0
CCOc1ccccc1NC(=O)COC(=O)COc1c(Cl)cc(Cl)c2ccc(C)nc12 | 0 | 0 | 0 | 0 | 0 | - | -
CCN(CC)S(=O)(=O)c1ccc(C2=NOC3(C2)N(C)c2ccccc2C3(C)C)cc1 (stereo unspecified) | 0 | 72 | 0 | 0 | 0 | 69 | 79
O=C(NC1CCN(Cc2ccccc2)CC1)c1cc(S(=O)(=O)Nc2ccc(F)cc2)ccc1Cl | - | 0 | - | - | - | - | -
CC1=NN(c2cccc(C(=O)O)c2)C(=O)/C1=C\C=C/c1ccccc1 | 0 | 64.6 | 0 | 0 | - | 0 | -
Cc1ccc(Cn2nnnc2CN2CCC(c3nc4ccc(Cl)cc4[nH]3)CC2)cc1 | 0 | 58 | 0 | 78 | 0 | 0 | 46
CCCC[C@@H](CNC)NC[C@H](Cc1ccc(O)cc1)NCCc1ccc(OCC)cc1 | 0 | 97.5 | 0 | 0 | 0 | 52.0 | 73.5
COc1ccc(Nc2c3c(nc4ccccc24)CCCC3)cc1OC | 0 | 0 | 0 | 0 | 0 | - | -
CC(=O)Nc1cccc(NC(=O)CSc2nc3c(=O)n(C)c(=O)n(C)c3n2C)c1 | 0 | 0 | 0 | 0 | 0 | - | -
C[C@@H](NC(=O)c1[nH]cnc1C(=O)Nc1ccccc1)c1ccccc1 | - | 0 | - | - | 0 | - | -
COc1nc(NCCc2ccc(OC)c(OC)c2)nc(OC)n1 | 0 | 0 | 0 | 0 | 0 | - | -
COc1cccc(/C=N/Nc2cc(-n3nc(C)cc3-c3ccccc3)ncn2)c1O | 0 | 58.5 | 117.2 | 110.2 | - | 77.7 | 50.2
O=C(O)/C=C\C(=O)Nc1ccc(N2CCN(c3ccc(Cl)cc3)CC2)cc1 | 0 | 0 | 0 | 0 | 0 | - | -
CCCC(=O)N/N=C1\CS(=O)(=O)N(C)c2ccsc21 | 0 | 0 | 0 | 0 | 0 | - | -
CC(C)NC(=O)c1ccccc1NC(=O)/C=C/c1cccc([N+](=O)[O-])c1 | 0 | 75.3 | 0 | 63.0 | 96.0 | 0 | -
CCc1c(C)sc(NC(=O)C2CC(c3c(F)cccc3Cl)=NO2)c1C#N (stereo unspecified) | 0 | 0 | 0 | 0 | 0 | - | -
